Experimental data collected from several papers.
Read-out: cell growth or viability

SMILES	cell line	test	setting	quantity	value
C#CCn1c(C(=O)/C=C/c2ccc(F)cc2)nc2ccccc21	HCT-116	LDH	48 h	IC50	6.51 µM
O=C(Nc1ccc(Cl)cc1)Nc1cccc(-c2cn(Cc3ccc(Br)cc3)nn2)c1	PC-9	CCK-8	50 µM, 72 h	viability	128%
N.N.[Cl][Pt][Cl]	HCT-116	MTT	24 h	IC50	255 µM
Fc1ccc2c(-c3nc(Cc4ccccc4)cs3)nn(Cc3ccc(Cl)cc3Cl)c2c1	HCT-116	–	48 h	IC50	67.6 µM
S=P1(C2CCCCC2)CCCCC1	HCT-116	MTT	72 h	IC50	> 100 µM
N.N.[Cl][Pt][Cl]	HCT-116	MTT	48 h	IC50	13.3 µM
N.N.[Cl][Pt][Cl]	WSUDLCL2	ATP luminescence	10 µM, 72 h	inhibition	100%
N.N.[Cl][Pt][Cl]	HCT-116	MTT	72 h	IC50	8.2 µM
O=C1[O][Pt]2([NH][C@@H]3CCCC[C@H]3[NH]2)[O]C1=O	HCT-116	MTT	–	IC50	0.8 µM
O=C1CCC(N2C(=O)c3cccc4c(Cc5cnn(C6CCN(C(=O)C7(O)CCC7)CC6)c5)ccc2c34)C(=O)N1 (centres unmarked)	NCI-H929	–	–	IC50	7e-06 µM
N.N.[Cl][Pt][Cl]	SK-OV-3	MTT	72 h	IC50	43.8 µM
